SIRT5 block: sirtuin-5 (human) deacylase inhibition; Q9NXA8; inhibition, % at 15 µM; 330,000 tested, 1.1% active; Purified SirT5, succinyl-peptide AMC, trypsin-coupled fluorescence; AID 652115; in the data active = inhibition above about 15%
FGF22 binding: shifts melting point of recombinant human FGF22; 340,000 tested, 1.5% active; Q9HCT0; activity (Tm shift, normalised), % at 9.99 µM; AID 651658; recombinant FGF22 thermal shift, SYPRO orange fluorescence; percent of sucrose octasulfate shift, DMSO zero;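 active = mean Tm shift, scaled 0 neutral to 100 positive control, at about 1.3% or above, every replicate too, limit read from the data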
Target sequence (Q9HCT0 whole entry, looked up): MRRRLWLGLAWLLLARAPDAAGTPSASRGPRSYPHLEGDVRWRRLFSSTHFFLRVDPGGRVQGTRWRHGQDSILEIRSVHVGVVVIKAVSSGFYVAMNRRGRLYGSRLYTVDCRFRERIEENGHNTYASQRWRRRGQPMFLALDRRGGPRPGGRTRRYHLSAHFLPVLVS
NSD2 HMT inh: inhibitors of human histone methyltransferase NSD2; 310,000 tested, 0.54% active; inhibition, % at 12.5 µM; NSD2 peptide methylation, AlphaScreen, 120 min; in the data active = inhibition above about 50%
UCH37 DUB inh: blocks the human deubiquitinase UCH37 | Q9Y5K5 | purified proteasome/UCH37, Ub-AMC cleavage fluorescence | inhibition, % (concentration not given with the values) | 330,000 tested, 0.33% active;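 active = mean inhibition over replicate wells above about 20%, limit read from the data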;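 also: 0% = compound-free wells with enzyme and 100% = wells lacking proteasome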
Target sequence (Q9Y5K5 whole entry, looked up): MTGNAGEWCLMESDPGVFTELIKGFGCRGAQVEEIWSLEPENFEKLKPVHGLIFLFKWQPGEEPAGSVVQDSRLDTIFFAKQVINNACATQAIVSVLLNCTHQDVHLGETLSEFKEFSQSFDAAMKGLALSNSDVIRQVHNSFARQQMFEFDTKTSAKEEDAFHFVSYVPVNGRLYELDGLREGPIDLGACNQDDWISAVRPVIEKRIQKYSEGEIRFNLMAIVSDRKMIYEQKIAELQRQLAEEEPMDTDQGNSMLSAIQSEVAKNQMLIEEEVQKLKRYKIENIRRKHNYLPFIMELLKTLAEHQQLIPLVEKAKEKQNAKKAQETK
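Assay system: Proteasome-bound UCH37. Buffer or medium: pH 7.4 Tris-HCl (50 mM) with ovalbumin, ATP-MgCl2, DTT. Incubation: 30 min preincubation with enzyme, 25 min cleavage at room temperature. Measured by: fluorescence, ex 355 nm, em 460 nm. Read-out basis: percent inhibition. Control set: wells without proteasome as full block, compound-free enzyme plus substrate as uninhibited.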
CASP6 VEID inh: inhibitors of human caspase-6; P55212; purified caspase-6, Z-VEID-R110 cleavage fluorescence; inhibition, % at 12.5 µM; 350,000 tested, 0.53% active; AID 686996;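 active = mean inhibition across replicates at least about 35%, with every replicate also reaching that limit, limit read from the data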;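 also: 0% = median of neutral control wells and 100% = no fluorescence left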
AlphaScreen art: interferes with AlphaScreen signal, flagging NSD2 false positives | shares compounds with NSD2 HMT inh | AlphaScreen artifact counterscreen, preloaded methylated H4 peptide | AC35, µM (titrated, usually from 10 µM), for the others: at the highest dose activity change, negative = signal loss | 1,500 tested, 9.4% active | AID 1053174; call rule not given here
* hit, by the source's call; nt = no result given. Hits are enriched below; roughly 2.6% of the tested compounds scored in any of these assays.

SMILES | SIRT5 block | FGF22 binding | NSD2 HMT inh | UCH37 DUB inh | CASP6 VEID inh | AlphaScreen art
O=C(CN1CCC(C(=O)c2ccc3c(c2)OCCO3)CC1)NCc1ccccc1 | 0 | 0 | 65* | -1 | 3 | 1%
CC(C)(C)CN1CCNC(=O)C1CC(=O)N1CCC(C(=O)N2CCOCC2)CC1 (stereo not given) | 0 | 0 | 79* | -19 | -4 | -4%
Cc1ccc(CN2C(=O)N/C(=C\c3cccn3-c3cccc(C(=O)O)c3)C2=O)cc1 | 10 | 0 | 59* | 9 | 60* | -6%
COc1ccc(-c2noc(CCC(=O)NCCCN3CCC(C)CC3)n2)cc1 | nt | nt | -1 | 1 | nt | nt
O=C(c1ccc(=O)oc1)N1CCOCC1 | nt | nt | -3 | -10 | nt | nt
CCCNC(=O)C[C@@H]1CC[C@@H]2[C@H](COc3ccc(NC(=O)C4CCCC4)cc3C(=O)N2C)O1 | 1 | 0 | nt | nt | 0 | nt
CNCCCOc1cccc(OC(C)C)c1 | nt | nt | 92* | nt | nt | -3%
C/C=C/C=C/C(=O)N1CC2(CC(c3cccc(NC(=O)/C=C/C)c3)=NO2)C[C@@H]1C(N)=O (stereo not given in full) | nt | 0 | nt | 1 | 3 | nt
COc1ccc(NC(=O)N(C)C[C@H]2Oc3ccc(NS(=O)(=O)c4ccc(F)cc4)cc3C(=O)N([C@H](C)CO)C[C@H]2C)cc1 | 4 | -1 | nt | nt | -1 | nt
CCN1CCN(CCCNC(=O)c2ccc3c(c2)NC(=O)/C(=C\c2cccc(C)c2)S3)CC1 | -3 | -1 | 51* | 11 | -82 | -5%
O=C1Nc2c(Cl)cccc2C1=O | nt | 0 | 126* | nt | 37* | 4%
COc1cc(OC)c(C(=O)OC(C)C(=O)NCc2ccc3c(c2)OCO3)cc1OC (stereo not given) | 0 | 0 | 76* | 2 | 2 | -4%
COC(=O)C(C)(C)NC(=O)c1cccs1 | -4 | nt | 124* | 3 | -1 | 1%
COC(=O)c1ccc2nc(-c3ccc(OC)c(OC)c3)c(Cc3ccccc3OC)n2c1 | -3 | 0 | nt | nt | 3 | nt
O=C(O)Cc1sc(NC2CCCCC2)nc1-c1ccc(Cl)cc1 | -3 | 0 | 99* | -1 | -1 | -4%
Cc1noc(C)c1S(=O)(=O)N(C)C[C@@H]1Oc2ccc(NS(=O)(=O)c3cccs3)cc2CC(=O)N([C@H](C)CO)C[C@H]1C | 4 | 0 | nt | nt | nt | nt
CC1=CS(=O)(=O)CC1Sc1ncn[nH]1 (stereo not given) | nt | nt | 144* | 2 | nt | -5%
CC(OC(=O)C1CC(=O)N(Cc2ccco2)C1)C(=O)Nc1ccccc1[N+](=O)[O-] (stereo not given) | -3 | 0 | -27 | 6 | 3 | nt
O=C(c1ccncc1)N1C[C@@H]2[C@H](c3ccccc31)[C@H](CO)N2C(=O)Nc1ccc(F)cc1 | 1 | nt | nt | nt | -1 | nt
Cc1ccc(Cl)cc1-c1ccc(C=Nn2cnnc2)o1 | nt | nt | nt | -73 | nt | nt
O=C(Nc1cc(F)ccc1F)N1CCN(c2ccnc3cc(Cl)ccc23)CC1 | 0 | 0 | 61* | 4 | -1 | 0%
COc1ccc(C(=O)NN=C(C)c2ccc3c(c2)C2C=CCC2C(c2ccccc2)N3)cc1 (stereo not given) | nt | nt | nt | -4 | nt | nt
Fc1cccc(Nc2ncnc3sccc23)c1 | -6 | 0 | -4 | nt | 1 | nt
O=c1[nH]c(NCCO)c(N=Cc2ccccc2)c(=O)[nH]1 | -13 | -1 | 104* | 17 | -1 | 3%
Cc1ccc(C(=O)N2CCCC(Nc3ccc(F)c(F)c3)C2)cn1 (stereo not given) | 7 | 0 | 1 | 2 | -3 | nt
SMILES | SIRT5 block | FGF22 binding | NSD2 HMT inh | UCH37 DUB inh | CASP6 VEID inh | AlphaScreen art
CCOC(=O)C(Oc1ccc2c(-c3ccccc3)cc(=O)oc2c1C)c1ccccc1 (stereo not given) | -3 | 0 | -3 | 4 | -1 | nt
O=C(NCCc1cccs1)C1CC(c2ccccc2F)=NO1 (stereo not given) | nt | nt | nt | -3 | nt | nt
COc1ccc(C)cc1S(=O)(=O)Nc1ccccc1C | nt | nt | 69* | 6 | nt | 1%
Cc1noc(C)c1NC(=O)Nc1ccc2c(c1)CC(=O)N([C@@H](C)CO)C[C@H](C)[C@H](CN(C)S(=O)(=O)c1cn(C)cn1)O2 | nt | -1 | nt | nt | nt | nt
CN(C)c1ccc(NC2=C(Cl)C(=O)c3ccccc3C2=O)cc1 | -2 | 0 | 58* | 13 | 4 | 8.8µM*
CC(=NNC(=S)Nc1cccc(C)c1)c1ccccc1 | nt | nt | nt | 1 | nt | nt
COC(=O)C1CN(C(=O)COc2ccc(C)c(C)c2)c2ccccc2O1 (stereo not given) | 0 | 0 | -2 | 3 | 3 | nt
Nc1c(C(=O)NCc2ccc(F)cc2)c2nc3ccccc3nc2n1CCCN1CCOCC1 | nt | nt | 82* | -285 | nt | 21%
COc1ccc(C(=O)Nc2c3c(nn2-c2ccc(Cl)cc2)CS(=O)(=O)C3)cc1 | -1 | 0 | 69* | 0 | -2 | -1%
C[C@@H]1CN([C@@H](C)CO)C(=O)c2cccc(NC(=O)Nc3ccccc3)c2O[C@H]1CN(C)Cc1ccncc1 | -1 | 0 | nt | nt | 2 | nt
